MIN6 prolif: MIN6 beta-cell proliferation induction. MIN6 cells proliferation, ATPlite luminescence, 48 h; cells starved in 0.2% serum; 100% = growth in 10% serum. proliferation, % at 10 µM. 330,000 tested, 0.29% active;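 active means compounds whose signal lies at least 3.5 SD above the mean of all wells on their plate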
iPSC survival up: hiPSC single-cell survival enhancement; ATPlite luminescence; 100% = ROCK inhibitor wells, 0% = DMSO; survival enhancement, % at 20 µM; 360,000 tested, 0.044% active; in the data active means survival enhancement above about 18%;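 further: cells exposed to compounds for 16 hours before the ATP read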
MPTP inh: permeability transition pore inhibition; inhibition, % at 10 µM; 360,000 tested, 1.4% active; isolated mouse mitochondria, Ca2+ swelling absorbance, 30 min;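 active means inhibition of 50% or more, scaled per plate between neutral and stimulator controls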
Granule exo inh: blocks lytic granule exocytosis; inhibition, % at 10 µM; AID 651702; 360,000 tested, 0.66% active; TALL-104 LAMP-1 surface exposure, flow cytometry; cells stimulated with thapsigargin and PMA;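 active means inhibition above about 55%, limit read from the data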
Apaf1 inhib: blocks human Apaf-1 apoptosome activity. O14727. reconstituted apoptosome caspase-3 activity, DEVD-Rh110 fluorescence. inhibition, % at 20 µM. 330,000 tested, 0.71% active; active means inhibition of at least 40% at 20 µM
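Assay system – apoptosome proteins · Medium – Hepes buffer, pH 7.5 · Also added – cytochrome c with DEVD-Rh110 · Timing – 30 min compound preincubation, 50 min activation, room temperature · Detection – Rh110 fluorescence, excitation 480 nm, emission 540 nm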
UBC13 inh: inhibitors of human UBC13 polyubiquitin chain formation; TR-FRET; P61088; inhibition, % at 20 µM; 330,000 tested, 0.47% active; in the data active means inhibition above about 45%, passing the limit was not always enough
Rh123 counter: Rhodamine 123 counter-screen of mitochondrial pore hits; shares compounds with MPTP inh; inhibition, % at 10 µM; AID 624504; isolated mitochondria, membrane potential, Rhodamine 123 fluorescence; 5,000 tested, 78% active; in the data active means inhibition above about 22%
MPTP swell DR: MPTP inhibition, dose response swelling confirmation | shares compounds with MPTP inh | isolated mitochondria swelling, absorbance | IC50, µM | 780 tested, 58% active | AID 651561; in the data active means IC50 below about 20 µM
MPTP counter DR: MPTP inhibitor counter-screen activity, dose response; shares compounds with MPTP inh; isolated mitochondria counterscreen, fluorescence read-out; IC50, µM; 780 tested, 49% active; in the data active means IC50 below about 80 µM
Each line names hits and unclear results; the compound was inactive in the other large screens (follow-up assays come after a bar, where shown). Sampled rows, rich in hits. Any-hit rate of the full collection: about 3%.

CCOCCCNC(=O)/C(C#N)=C/c1ccc(-c2ccc(S(=O)(=O)N3CCOCC3)cc2)o1	none
Cc1nc2nc(C)n(CCN3CCOCC3)c(=O)c2c(-c2cccc([N+](=O)[O-])c2)c1C(=O)CCCCCCCCCCN1CCC(c2ccccc2)(c2ccccc2)CC1	MPTP inh 59 (no result: MIN6 prolif, Apaf1 inhib, UBC13 inh) | Rh123 counter 107
Cc1cc(C(=O)NNC(=O)Nc2ccccc2)no1	none
CCOc1cc(N(CC)CC)ccc1/C=C(/C#N)c1nc2ccccc2[nH]1	MPTP inh 82 | Rh123 counter 54
Cc1ccc(S(=O)(=O)CC(CN2CCCCC2)N2CCCCC2)cc1 (stereo not drawn)	none (no result: MIN6 prolif, Apaf1 inhib, UBC13 inh)
COc1ccc(NC(=S)Nc2ccc(Oc3ccccc3)cc2)cc1	none
CC(C)(C)c1ccc(Oc2ccc(NC(=O)c3cccs3)cn2)cc1	MPTP inh 54.0 | Rh123 counter 44.2
COc1ccc(C(O)c2nc(-c3ccncc3)cs2)cc1 (stereo not drawn)	MPTP inh 56.6 (no result: MIN6 prolif, Apaf1 inhib, UBC13 inh) | Rh123 counter 66.2
O=C(Cc1nc2ccccc2[nH]1)c1cccc([N+](=O)[O-])c1	MPTP inh 90.6 | Rh123 counter 79.2
O=C(CSc1nc2sc3c(c2c(=O)n1-c1ccccc1)CCCC3)N/N=C/c1ccccc1C(=O)O	none
COC(=O)c1c(NC(=O)c2ccccc2)sc2c1CC(C)(C)NC2(C)C	MPTP inh 73 | Rh123 counter inactive | MPTP swell DR 18 | MPTP counter DR inactive
COc1cc(OC)cc(C(=O)NC(=S)NNC(=O)[C@H]2C[C@@H]2c2ccccc2)c1	MPTP inh 82 | Rh123 counter inactive
O=C(NNC(=S)Nc1ccc(Cl)cc1Cl)c1ccc(N2CCOCC2)c([N+](=O)[O-])c1	MPTP inh 98.4 | Rh123 counter 62.9
COc1ccc(OC(C)C(=O)Nc2ccc([N+](=O)[O-])cc2)cc1 (stereo not drawn)	none
CC(NC(=S)Nc1ccc(OC(F)F)cc1OC(F)F)C(C)(C)C (stereo not drawn)	MPTP inh 86 | Rh123 counter 91
COc1ccc(CNS(=O)(=O)c2ccc(F)c(C(=O)Nc3ccc(OC)cc3)c2)cc1	none
CCC(C)[C@H]1CNCCN1CCc1cccc2ccccc12 (stereo partly drawn)	none
O=[N+]([O-])c1ccc(O)c(C2=NNC(c3ccccc3F)C2)c1 (stereo not drawn)	MPTP inh 89 | Rh123 counter 85
O=[N+]([O-])c1cc([N+](=O)[O-])c2cccnc2c1Oc1ccccc1O	MPTP inh 70 (no result: MIN6 prolif, Apaf1 inhib, UBC13 inh) | Rh123 counter 80
COc1cccc(-c2ocnc2C(=O)Nc2ccc(N3CCOCC3)cc2N2CCOCC2)c1	none
COc1ccc(NC(=O)Nc2sc(=S)n(C)c2C)cc1	none
COCCN(C(=O)CCC(=O)Nc1ccccn1)C(C(=O)NCCC(C)C)c1ccc(C)cc1 (stereo not drawn)	none
CCOC(=O)c1ccccc1NC(=O)COC(=O)C1CCN(S(=O)(=O)c2ccccc2C(=O)OC)CC1	none
O=S(=O)(NCCS(=O)(=O)N1CCN(c2ccc(F)cc2)CC1)c1ccccc1	none (no result: MIN6 prolif, Apaf1 inhib, UBC13 inh)
O=c1[nH]c(CN2CCCCC2)nc2c1C1(CCCCC1)Cc1ccccc1-2	MPTP inh 76.9 | Rh123 counter inactive | MPTP swell DR inactive | MPTP counter DR inactive
O=S(=O)(c1ccc(-c2csc(Nc3ccc(F)cc3)n2)cc1)N1CCCC1	MPTP inh 84.4 | Rh123 counter 69.4
Cc1cc(Cn2nc(-c3ccccc3)cc2C(=O)NCc2cccc(C(F)(F)F)c2)on1	MPTP inh 63 | Rh123 counter 98
Cc1ccc(F)cc1NCC(=O)Nc1ccc(Br)cc1	MPTP inh 71.1 | Rh123 counter 72.2
CC(Oc1ccc(Cl)cc1Cl)C(=O)Nc1ccc2oc(-c3ccncc3)nc2c1 (stereo not drawn)	MPTP inh 74 | Rh123 counter 83
COc1ccc2nc(NC(=O)c3ccc(F)cc3)sc2c1	none
COC(=O)c1cc(=O)c2c(ccc3oc(=O)ccc32)[nH]1	none (no result: MIN6 prolif, Apaf1 inhib, UBC13 inh)
Cc1ccc(CSc2ncn(-c3ccccc3)n2)cc1	none
CCN(Cc1ccccc1)S(=O)(=O)c1ccc(C(=O)N(CCCN(C)C)c2nc3c(F)cccc3s2)cc1	none
CN(C)S(=O)(=O)c1cccc(NC(=S)Nc2cccc3cnccc23)c1	none (no result: MIN6 prolif, Apaf1 inhib, UBC13 inh)
COc1ccc(C2=Nc3ccccc3N(C(=O)c3ccc4c(c3)OCO4)C2C(=O)Nc2c(C)cccc2C)cc1 (stereo not drawn)	none (no result: MIN6 prolif, iPSC survival up, Apaf1 inhib, UBC13 inh)
C#CCOCCOCCOCCNc1nc(N2CCN(C(=O)Cn3cc(CCCCN)nn3)CC2)nc(N2CCN(C(=O)[C@H](C(C)C)n3cc(CCO)nn3)CC2)n1	none
O=C(NCCCCc1ccccc1)Nc1ccc(F)cc1	none
COc1ccc(CN2CCC(CO)(CCOc3ccccc3)CC2)cc1C	MPTP inh 68 | Rh123 counter inactive | MPTP swell DR 20 | MPTP counter DR inactive
CCC(c1nnnn1-c1ccc2c(c1)OCCO2)N1CCN(Cc2c(F)cccc2Cl)CC1 (stereo not drawn)	none (no result: MIN6 prolif, Apaf1 inhib, UBC13 inh)
COc1ccc(NC(=O)c2cc3ccccc3oc2=O)cc1	none (no result: MIN6 prolif, Apaf1 inhib, UBC13 inh)
O=[N+]([O-])c1ccc(O)c(Nc2ncnc3ccccc23)c1	none
Cn1nc(-c2ccc(Cl)cc2)c2cc(C(=O)NCCN3CCOCC3)sc21	none
O=C(Cn1cnc2c(oc3ccccc32)c1=O)N1CCCc2ccccc21	none
FC(F)(F)c1cccc(NC(=S)Nc2cccc(NC(=S)Nc3cccc(C(F)(F)F)c3)n2)c1	MPTP inh 90.9 | Rh123 counter 63.8
O=[N+]([O-])c1cc(/C=N/N/C(=N/c2ccccn2)c2ccccn2)ccc1O	MPTP inh 78 | Rh123 counter inactive
CCCCCCc1cc2cc(C(=O)OCC)c(=O)oc2cc1O	MPTP inh 92.8 | Rh123 counter 87.0
O=S(=O)(Nc1ccc(Cl)cc1NS(=O)(=O)c1ccccc1)c1ccccc1	MPTP inh 88.8 (no result: MIN6 prolif, Apaf1 inhib, UBC13 inh) | Rh123 counter 65.0
COc1ccccc1NC(=O)Cc1csc(NC(=S)Nc2ccc(C)cc2)n1	MPTP inh 72 | Rh123 counter 75
O=C1NC(=S)S/C1=C\c1cc2ccccc2nc1N1CCCCC1	MPTP inh 72.7 | Rh123 counter 66.8
CCCCCCc1cc2cc(C(=O)Nc3ccc(OC)cc3)c(=O)oc2cc1O	MPTP inh 78.3 | Rh123 counter inactive | MPTP swell DR 1.15 | MPTP counter DR <2.5
N#Cc1ccccc1NC(=O)C1SC(=Nc2ccccc2)C(C(=O)Nc2ccc(Cl)cc2)=C1N (stereo not drawn)	MPTP inh 62 | Rh123 counter 65
COc1ccccc1Oc1ccc2c(c1)C(=O)N(c1cccc(O)c1)C2=O	none
Cc1cnc(=O)[nH]c1SCc1cccc(C(F)(F)F)c1	none
Cc1cc(NCCCn2ccnc2)n2nc(-c3ccc(Cl)cc3)cc2n1	none
COc1ccccc1N1C(=O)c2ccccc2NC1c1ccncc1 (stereo not drawn)	none
